# In ChEMBL document CHEMBL2062474, “Discovery and preliminary SAR of bisbenzylisoquinoline alkaloids as inducers of C/EBPα” (Bioorg Med Chem, 2012):
# pIC50: −log10 of the molar value.
# What was measured:
# [1] = Cytotoxicity against human U937 cells assessed as cell growth at 25 uM after 24 hrs by alamar blue assay; type: cell-based, U-937; settings: read-out: Activity
# Outline: (§1)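 U937 cells engineered with a multimerized C/EBPα binding site driving luciferase were incubated with compound in 384-well format, in triplicate, at multiple 2-fold doses. Toxicity was read by Alamar Blue fluorescence. Growth is expressed relative to untreated U937 cells.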
# U-937 [2] = experiment: Induction of rat C/EBPalpha expression transfected in human U937 cells at 25 uM after 24 hrs by luciferase reporter gene assay relative to ATRA; type: functional
# Outline: (§2)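 Engineered U937 line (4X C/EBPα binding site driving a luciferase reporter) incubated 24 h with or without sample in 384-well plates, in triplicate, across multiple 2-fold doses. Luminescence was read after adding Britelite reagent. ATRA ran on each plate as positive control. Fold induction was normalized to ATRA induction.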
# U-937 [3] = experiment: Cytotoxicity against human U937 cells after 24 hrs by alamar blue assay; type: cell-based; settings: U-937, 24 h
# Outline: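 U937 cells exposed to test sample for 24 h in 384-well format. Toxicity read by Alamar Blue fluorescence and expressed as growth relative to untreated U937 cells. Value is the concentration giving 50% growth inhibition, from multiple 2-fold doses tested in triplicate.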
# U-937 [4] = experiment: Induction of rat C/EBPalpha expression transfected in human U937 cells after 24 hrs by luciferase reporter gene assay relative to ATRA; type: functional; outline: as §2
# U-937 [5] = experiment: Induction of rat C/EBPalpha expression transfected in human U937 cells at 50 uM after 24 hrs by luciferase reporter gene assay relative to ATRA; type: functional; outline: as §2
# [6] = Cytotoxicity against human U937 cells assessed as cell growth at 50 uM after 24 hrs by alamar blue assay; type: cell-based, U-937; settings: read-out: Activity; outline: as §1
# [7] = Cytotoxicity against human U937 cells assessed as cell growth at 12 uM after 24 hrs by alamar blue assay; type: cell-based, U-937; settings: read-out: Activity; outline: as §1
# U-937 [8] = experiment: Induction of rat C/EBPalpha expression transfected in human U937 cells at 12 uM after 24 hrs by luciferase reporter gene assay relative to ATRA; type: functional; outline: as §2
# U-937 [9] = experiment: Induction of rat C/EBPalpha expression transfected in human U937 cells at 3.1 uM after 24 hrs by luciferase reporter gene assay relative to ATRA; type: functional
# Outline: (§3)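 U937 cells carry a luciferase reporter driven by a multimerized C/EBPα binding site (U937 4X C/EBPα). Cells incubated 24 h with or without test sample in 384-well plates, then luciferase read by luminescence. ATRA included on each plate as positive control, and fold induction normalized to ATRA. Multiple 2-fold doses tested in triplicate.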
# [10] = Cytotoxicity against human U937 cells assessed as cell growth at 3.1 uM after 24 hrs by alamar blue assay; type: cell-based, U-937; settings: read-out: Activity
# Outline: (§4)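 U937 cells incubated 24 h with test sample in multiple 2-fold doses, tested in triplicate, in 384-well format. Cell growth read by Alamar Blue fluorescence relative to untreated U937 cells. Value is growth at the concentration giving maximum C/EBPα fold induction.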
# U-937 [11] = experiment: Induction of rat C/EBPalpha expression transfected in human U937 cells at 6.2 uM after 24 hrs by luciferase reporter gene assay relative to ATRA; type: functional; outline: as §3
# [12] = Cytotoxicity against human U937 cells assessed as cell growth at 6.2 uM after 24 hrs by alamar blue assay; type: cell-based, U-937; settings: read-out: Activity; outline: as §4
# [13] = Cytotoxicity against human U937 cells assessed as cell growth at 0.78 uM after 24 hrs by alamar blue assay; type: cell-based, U-937; settings: read-out: Activity; outline: as §4
# U-937 [14] = experiment: Induction of rat C/EBPalpha expression transfected in human U937 cells at 0.78 uM after 24 hrs by luciferase reporter gene assay relative to ATRA; type: functional; outline: as §3
# HL-60 = experiment: Induction of rat C/EBPalpha expression transfected in human HL60 cells after 24 hrs by luciferase reporter gene assay relative to control; type: functional
# U-937 [15] = experiment: Induction of rat C/EBPalpha expression transfected in human U937 cells after 24 hrs by luciferase reporter gene assay relative to control; type: functional; outline: as §3
smiles,measurement,setting,value
COc1cc2c(cc1Oc1ccc(OC)c3c1C[C@H]1c4c(cc(OC)c(OC)c4-3)CCN1C)C[C@H]1c3c(cc(OC)c(OC)c3-2)CCN1C,"viability at 24 h, 25 µM",[1],61%
same,fold change (FC),U-937 [2],0.9
same,pIC50,U-937 [3],< 4.30
same,MED,U-937 [4],>50 µM
COc1cc2c3cc1Oc1c(OC)c(OC)cc4c1[C@@H](Cc1ccc(O)c(c1)Oc1ccc(cc1)C[C@@H]3N(C)CC2)N(C)CC4 [BERBAMINE],fold change (FC),U-937 [5],1.2
same,pIC50,U-937 [3],< 4.30
same,MED,U-937 [4],25 µM
same,"viability at 24 h, 50 µM",[6],70%
COc1ccc2cc1Oc1ccc(cc1)C[C@H]1c3c(cc4c(c3Oc3cc5c(cc3OC)CCN(C)[C@@H]5C2)OCO4)CCN1C [CEPHARANTHINE],"viability at 24 h, 12 µM",[7],87%
same,pIC50,U-937 [3],< 4.30
same,fold change (FC),U-937 [8],1
same,MED,U-937 [4],12 µM
COc1cc2c3cc1Oc1cc(ccc1O)C[C@@H]1c4c(cc(OC)c(O)c4Oc4cccc(c4)C[C@H]3N(C)CC2)CCN1C [CHONDODENDRINE],fold change (FC),U-937 [2],1.9
same,pIC50,U-937 [3],< 4.30
same,MED,U-937 [4],12 µM
COc1cc2c3c(O)c1OCc1ccc(cc1)C[C@@H]1c4c(cc(OC)c(OC)c4Oc4ccc(cc4)CC3=NCC2)CCN1C [CISSAMPAREINE],fold change (FC),U-937 [9],0.5
same,pIC50,U-937 [3],< 4.30
same,MED,U-937 [4],>50 µM
same,"viability at 24 h, 3.1 µM",[10],78%
COc1ccc2cc1Oc1ccc(cc1)CC1=NCCc3cc(OC)c(OC)c(c31)Oc1cc3c(cc1OC)CCN(C)[C@@H]3C2 [EPISTEPHANINE],pIC50,U-937 [3],< 4.30
same,MED,U-937 [4],>50 µM
same,fold change (FC),U-937 [11],0.9
same,"viability at 24 h, 6.2 µM",[12],99%
COc1ccc2cc1Oc1ccc(cc1)C[C@H]1c3cc(c(OC)cc3CCN1C)Oc1c(OC)c(OC)cc3c1[C@H](C2)N(C)CC3 [FANCHININ],"viability at 24 h, 25 µM",[1],69%
same,fold change (FC),U-937 [2],0.9
same,pIC50,U-937 [3],< 4.30
same,MED,U-937 [4],>50 µM
COc1ccc2cc1Oc1ccc(cc1)C[C@H]1c3cc(c(OC)cc3CCN1C)Oc1c(O)c(OC)cc3c1[C@H](C2)N(C)CC3 [FANGCHINOLINE],fold change (FC),U-937 [5],2
same,pIC50,U-937 [3],< 4.30
same,MED,U-937 [4],25 µM
same,"viability at 24 h, 50 µM",[6],102%
COc1cc2c3cc1Oc1c(OC)c(OC)cc4c1[C@H](Cc1ccc(O)c(c1)-c1cc(ccc1OC)C[C@H]3N(C)CC2)N(C)CC4 [FUNIFERINE],fold change (FC),U-937 [5],2.2
same,pIC50,U-937 [3],< 4.30
same,MED,U-937 [4],12 µM
same,"viability at 24 h, 50 µM",[6],94%
COc1cc2c(cc1O)[C@H]1Cc3c(cc(OC)c(OC)c3Oc3cc4c(cc3OC)CCN(C)[C@@H]4Cc3ccc(O)cc3)[C@@H](C2)N1C [HERVELINE O],"viability at 24 h, 25 µM",[1],108%
same,fold change (FC),U-937 [2],0.46
same,pIC50,U-937 [3],< 4.30
same,MED,U-937 [4],>50 µM
COc1ccc2cc1Oc1ccc(cc1)C[C@H]1c3c(cc(OC)c(O)c3Oc3cc4c(cc3OC)CCN(C)[C@@H]4C2)CCN1C [HOMOAROMOLINE],fold change (FC),U-937 [5],1.9
same,pIC50,U-937 [3],< 4.30
same,MED,U-937 [4],3.1 µM
same,"viability at 24 h, 50 µM",[6],80%
COc1ccc2cc1Oc1ccc(cc1)C[C@@H]1c3cc(c(OC)cc3CCN1C)Oc1c(OC)c(OC)cc3c1[C@H](C2)N(C)CC3 [ISOTETRANDRINE],"viability at 24 h, 25 µM",[1],69%
same,fold change (FC),U-937 [2],1.2
same,pIC50,U-937 [3],< 4.30
same,MED,U-937 [4],12 µM
COc1ccc(CC2c3cc(OC)c(OC)cc3CCN2C)cc1OC (stereo unspecified) [LAUDANOSINE],fold change (FC),U-937 [2],0
same,MED,U-937 [4],>50 µM
COc1ccc2cc1Oc1ccc(cc1)C[C@H]1NCCc3cc(OC)c(cc31)Oc1c(O)c(OC)cc3c1CCN(C)[C@@H]3C2 [NORPANURENSINE],fold change (FC),U-937 [5],2.5
same,pIC50,U-937 [3],< 4.30
same,MED,U-937 [4],12 µM
same,"viability at 24 h, 50 µM",[6],113%
COc1cc2c3cc1Oc1c(O)c(OC)cc4c1[C@@H](Cc1ccc(O)c(c1)Oc1ccc(cc1)C[C@@H]3N(C)CC2)N(C)CC4 [OBAMEGINE],"viability at 24 h, 12 µM",[7],89%
same,pIC50,U-937 [3],4.60
same,fold change (FC),U-937 [8],2.6
same,MED,U-937 [4],3 µM
COc1ccc2cc1Oc1ccc(cc1)C[C@@H]1c3cc(c(OC)cc3CCN1C)Oc1c(OC)c(OC)cc3c1[C@@H](C2)N(C)CC3 [PHAEANTHINE],"viability at 24 h, 12 µM",[7],104%
same,pIC50,U-937 [3],4.30
same,fold change (FC),U-937 [8],0.75
same,MED,U-937 [4],>50 µM
COC1=CC2=C3[C@H](Cc4cc5c(c(c4)Oc4ccc(cc4)C[C@H]4c6cc7c(cc6CCN4C)OC[C@@]3(O7)C1=O)OCO5)N(C)CC2 [REPANDULINE],fold change (FC),U-937 [5],1.5
same,pIC50,U-937 [3],< 4.30
same,MED,U-937 [4],50 µM
same,"viability at 24 h, 50 µM",[6],67%
COc1ccc2cc1Oc1ccc(cc1)C[C@@H]1c3c(cc(OC)c4c3Oc3cc5c(cc3O4)CCN[C@@H]5C2)CCN1C [TELOBINE],fold change (FC),U-937 [9],1.9
same,pIC50,U-937 [3],4.92
same,MED,U-937 [4],1.5 µM
same,"viability at 24 h, 3.1 µM",[10],82%
COc1cc2c3cc1Oc1c(OC)c(OC)cc4c1[C@H](Cc1cc5c(c(c1)Oc1ccc(cc1)C[C@@H]3N(C)CC2)OCO5)N(C)CC4 [TENUIPINE],"viability at 24 h, 25 µM",[1],105%
same,fold change (FC),U-937 [2],1.4
same,pIC50,U-937 [3],< 4.30
same,MED,U-937 [4],25 µM
COc1ccc(C[C@H]2c3cc(OC)c(OC)c(OC)c3CC[N+]2(C)C)cc1Oc1ccc(C[C@H]2c3cc4c(c(OC)c3CC[N+]2(C)C)OCO4)cc1.[I-].[I-] [THALISTYLINE DIMETHOIODIDE],fold change (FC),U-937 [9],0.4
same,pIC50,U-937 [3],< 4.30
same,MED,U-937 [4],>50 µM
same,"viability at 24 h, 3.1 µM",[10],116%
COc1ccc(C[C@H]2c3cc(OC)c(OC)c(OC)c3CC[N+]2(C)C)cc1Oc1ccc(C[C@H]2c3cc(OC)c4c(c3CCN2C)OCO4)cc1.[Cl-] [THALISTYLINE],pIC50,U-937 [3],< 4.30
same,MED,U-937 [4],>50 µM
same,"viability at 24 h, 0.78 µM",[13],133%
same,fold change (FC),U-937 [14],0.9
COc1ccc2cc1-c1cc(ccc1O)C[C@H]1c3cc4c(cc3CCN1C)Oc1c(OC)cc3c(c1O4)[C@H](C2)N(C)CC3 [TILIACORININE],"viability at 24 h, 12 µM",[7],63%
same,pIC50,U-937 [3],4.60
same,fold change (FC),U-937 [8],1.9
same,MED,U-937 [4],12 µM
CC1=C(/C=C/C(C)=C/C=C/C(C)=C/C(=O)O)C(C)(C)CCC1 [TRETINOIN],fold change (FC),HL-60,2
same,fold change (FC),U-937 [15],2
COc1cc2c3c4c1Oc1cc5c(cc1O4)[C@@H](Cc1ccc(O)c(c1)Oc1ccc(cc1)C[C@@H]3N(C)CC2)N(C)CC5 [TRIGILLETINE],fold change (FC),U-937 [9],0.8
same,pIC50,U-937 [3],4.30
same,MED,U-937 [4],>50 µM
same,"viability at 24 h, 3.1 µM",[10],108%
